Reference: ChEMBL document CHEMBL4346672, “Antimicrobial and KPC/AmpC inhibitory activity of functionalized benzosiloxaboroles” (Eur J Med Chem, 2019)
In brackets after ≈: the same amount, converted by molar mass. Activity calls are given as the source filed them. The calls are words filed in the database; no cut-off is given here.

Tests used:
Staphylococcus aureus [1] = test: Antibacterial activity against Staphylococcus aureus ATCC 6538P assessed as diameter of zone inhibition measured after 18 hrs by CLSI disc diffusion method; format: functional
In short: (§1)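 Disc diffusion on Mueller-Hinton II agar. Compounds dissolved in DMSO. Strains stored at -80 °C and subcultured twice on tryptic soy agar before testing. Inhibition zones read after 35 °C, 18 h.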

Pseudomonas aeruginosa [2] = test: Antibacterial activity against Pseudomonas aeruginosa ATCC 27853 measured after 18 hrs by CLSI broth dilution method; format: functional; details: ATCC 27853, 18 h
In short: (§2)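 Broth MIC in Mueller-Hinton II broth following CLSI, compounds dissolved in DMSO. Strains subcultured twice on tryptic soy agar before testing. Growth read after 35 °C, 18 h.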

Candida albicans [3] = test: Antifungal activity against Candida albicans ATCC 90028 assessed as decrease in fungal cell growth at 0.78 to 12.5 mg/L incubated for 24 hrs by CLSI broth dilution method; format: functional; details: ATCC 90028, 24 h
In short: (§3)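 Yeast broth dilution in RPMI 1640 with 2% glucose, compounds in DMSO. Yeasts pre-grown on Sabouraud dextrose agar. Growth read after 35 °C, 24 h.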

Pichia kudriavzevii = test: Antifungal activity against Candida krusei ATCC 6258 assessed as decrease in fungal cell growth at 0.78 to 12.5 mg/L incubated for 24 hrs by CLSI broth dilution method; format: functional; details: ATCC 6258, 24 h; in short: as §3
Candida albicans [4] = test: Antifungal activity against Candida albicans ATCC 90028 assessed as diameter of zone inhibition incubated for 24 hrs by CLSI disc diffusion method; format: functional
In short: (§4)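 Yeast disc diffusion on Mueller-Hinton agar supplemented with 2% glucose and 0.5 mg/L methylene blue. Compounds in DMSO. Yeasts subcultured on Sabouraud dextrose agar before testing. Zones read after 35 °C, 24 h.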

Candida parapsilosis = test: Antifungal activity against Candida parapsilosis ATCC 22019 assessed as diameter of zone inhibition incubated for 24 hrs by CLSI disc diffusion method; format: functional; in short: as §4
Candida tropicalis = test: Antifungal activity against Candida tropicalis IBA 171 assessed as diameter of zone inhibition incubated for 24 hrs by CLSI disc diffusion method; format: functional; in short: as §4
[5] = test system: Meyerozyma guilliermondii; test: Antifungal activity against Candida guilliermondii IBA 155 assessed as diameter of zone inhibition incubated for 24 hrs by CLSI disc diffusion method; format: functional; in short: as §4
Saccharomyces cerevisiae = test: Antifungal activity against Saccharomyces cerevisiae ATCC 9763 diameter of zone inhibition incubated for 24 hrs by CLSI disc diffusion method; format: functional
In short: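 Disc-diffusion run on Mueller-Hinton II agar with 2% glucose and 0.5 mg/L methylene blue, using compounds in DMSO. Yeast was precultured on Sabouraud dextrose agar (24–48 h, 30 °C). Zones read after 24 h at 35 °C.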

Staphylococcus aureus [6] = test: Antibacterial activity against Staphylococcus aureus ATCC 6538P measured after 18 hrs by CLSI broth dilution method; format: functional; in short: as §2
Enterococcus faecium [7] = test: Antibacterial activity against Enterococcus faecium ATCC 6057 measured after 18 hrs by CLSI broth dilution method; format: functional; details: ATCC 6057, 18 h; in short: as §2
[8] = test system: Staphylococcus epidermidis; test: Antibacterial activity against Staphylococcus epidermidis ATCC 12228 assessed as diameter of zone inhibition measured after 18 hrs by CLSI disc diffusion method; format: functional; in short: as §1
Enterococcus faecalis = test: Antibacterial activity against Enterococcus faecalis ATCC 29212 assessed as diameter of zone inhibition measured after 18 hrs by CLSI disc diffusion method; format: functional; in short: as §1
Enterococcus faecium [9] = test: Antibacterial activity against Enterococcus faecium ATCC 6057 assessed as diameter of zone inhibition measured after 18 hrs by CLSI disc diffusion method; format: functional; in short: as §1
Escherichia coli [10] = test: Antibacterial activity against Escherichia coli ATCC 25922 measured after 18 hrs by CLSI broth dilution method; format: functional; details: ATCC 25922, 18 h; in short: as §2
Klebsiella pneumoniae [11] = test: Antibacterial activity against Klebsiella pneumoniae ATCC 13883 measured after 18 hrs by CLSI broth dilution method; format: functional; details: ATCC 13883, 18 h; in short: as §2
[12] = test system: Bordetella bronchiseptica; test: Antibacterial activity against Bordetella bronchiseptica ATCC 4617 measured after 18 hrs by CLSI broth dilution method; format: functional; details: ATCC 4617, 18 h; in short: as §2
Acinetobacter baumannii [13] = test: Antibacterial activity against Acinetobacter baumannii ATCC 19606 measured after 18 hrs by CLSI broth dilution method; format: functional; details: ATCC 19606, 18 h; in short: as §2
[14] = test system: Stenotrophomonas maltophilia; test: Antibacterial activity against Stenotrophomonas maltophilia ATCC 13637 measured after 18 hrs by CLSI broth dilution method; format: functional; details: ATCC 13637, 18 h; in short: as §2
Burkholderia cepacia [15] = test: Antibacterial activity against Burkholderia cepacia ATCC 25416 measured after 18 hrs by CLSI broth dilution method; format: functional; details: ATCC 25416, 18 h; in short: as §2
Escherichia coli [16] = test: Antibacterial activity against Escherichia coli ATCC 25922 assessed as diameter of zone inhibition measured after 18 hrs by CLSI disc diffusion method; format: functional; in short: as §1
Enterobacter cloacae = test: Antibacterial activity against Enterobacter cloacae DSM 6234 assessed as diameter of zone inhibition measured after 18 hrs by CLSI disc diffusion method; format: functional; in short: as §1
Pseudomonas aeruginosa [17] = test: Antibacterial activity against Pseudomonas aeruginosa ATCC 27853 assessed as diameter of zone inhibition measured after 18 hrs by CLSI disc diffusion method; format: functional, organism-based; in short: as §1
Acinetobacter baumannii [18] = test: Antibacterial activity against Acinetobacter baumannii ATCC 19606 assessed as diameter of zone inhibition measured after 18 hrs by CLSI disc diffusion method; format: functional; in short: as §1
Burkholderia cepacia [19] = test: Antibacterial activity against Burkholderia cepacia ATCC 25416 assessed as diameter of zone inhibition measured after 18 hrs by CLSI disc diffusion method; format: functional; in short: as §1
[20] = test system: Bordetella bronchiseptica; test: Antibacterial activity against Bordetella bronchiseptica ATCC 4617 assessed as diameter of zone inhibition measured after 18 hrs by CLSI disc diffusion method; format: functional; in short: as §1
Escherichia coli [21] = test: Antibacterial activity against Escherichia coli ATCC 25922 assessed as fold reduction of MIC in presence of efflux pump inhibitor PAbetaN incubated for 18 hrs by CLSI broth microdilution method; format: functional
In short: (§5)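 MICs determined with and without PAβN at 50 mg/L in Mueller-Hinton broth containing 1 mM MgSO₄. 2-fold serial dilutions per CLSI. Fold change taken from the paired MICs after 35 °C, 18 h.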

Klebsiella pneumoniae [22] = test: Antibacterial activity against Klebsiella pneumoniae ATCC 13883 assessed as fold reduction of MIC in presence of efflux pump inhibitor PAbetaN incubated for 18 hrs by broth microdilution method; format: functional; in short: as §5
Proteus mirabilis = test: Antibacterial activity against Proteus mirabilis ATCC 12453 assessed as fold reduction of MIC in presence of efflux pump inhibitor PAbetaN incubated for 18 hrs by broth microdilution method; format: functional; in short: as §5
Serratia marcescens = test: Antibacterial activity against Serratia marcescens ATCC 13880 assessed as fold reduction of MIC in presence of efflux pump inhibitor PAbetaN incubated for 18 hrs by broth microdilution method; format: functional; in short: as §5
Pseudomonas aeruginosa [23] = test: Antibacterial activity against Pseudomonas aeruginosa ATCC 27853 assessed as fold reduction of MIC in presence of efflux pump inhibitor PAbetaN incubated for 18 hrs microdilution method; format: functional; in short: as §5
Acinetobacter baumannii [24] = test: Antibacterial activity against Acinetobacter baumannii ATCC 19606 assessed as fold reduction of MIC in presence of efflux pump inhibitor PAbetaN incubated for 18 hrs by broth microdilution method; format: functional; in short: as §5
Klebsiella pneumoniae [25] = details: ATCC 13883

Row | Compound | diameter of the inhibition zone (DIZ) (Staphylococcus aureus [1]) [mm] | MIC (Pseudomonas aeruginosa [2]) [µg/mL] | MIC (Candida albicans [3]) [µg/mL] | MIC (Pichia kudriavzevii) [µg/mL] | diameter of the inhibition zone (DIZ) (Candida albicans [4]) | diameter of the inhibition zone (DIZ) (Candida parapsilosis) | diameter of the inhibition zone (DIZ) (Candida tropicalis) | diameter of the inhibition zone (DIZ) [5] | diameter of the inhibition zone (DIZ) (Saccharomyces cerevisiae) | MIC (Staphylococcus aureus [6]) [µg/mL] | MIC (Enterococcus faecium [7]) [µg/mL] | diameter of the inhibition zone (DIZ) [8] [mm] | diameter of the inhibition zone (DIZ) (Enterococcus faecalis) | diameter of the inhibition zone (DIZ) (Enterococcus faecium [9]) | MIC (Escherichia coli [10]) [µg/mL] | MIC (Klebsiella pneumoniae [11]) [µg/mL] | MIC [12] [µg/mL] | MIC (Acinetobacter baumannii [13]) [µg/mL] | MIC [14] [µg/mL] | MIC (Burkholderia cepacia [15]) [µg/mL] | further results
1 | C[Si]1(C)OB(O)c2ccc(F)c(F)c21 | 32 | > 400 | 100 (≈ 467 µM) | 100 (≈ 467 µM) | 15 mm | 11 mm | 12 mm | 30 mm | 30 mm | 25 (≈ 117 µM) | 100 (≈ 467 µM) | 33 | inactive | 18 mm | > 400 | > 400 | > 400 | 200 (≈ 934 µM) | 200 (≈ 934 µM) | > 400 | diameter of the inhibition zone (DIZ) (Escherichia coli [16]): inactive; diameter of the inhibition zone (DIZ) (Enterobacter cloacae): inactive; diameter of the inhibition zone (DIZ) (Pseudomonas aeruginosa [17]): inactive; diameter of the inhibition zone (DIZ) (Acinetobacter baumannii [18]): inactive; diameter of the inhibition zone (DIZ) (Burkholderia cepacia [19]): inactive; diameter of the inhibition zone (DIZ) [20]: inactive; fold change (FC) (Escherichia coli [21]): 32; fold change (FC) (Klebsiella pneumoniae [22]): 16; fold change (FC) (Proteus mirabilis): 2; fold change (FC) (Serratia marcescens): 8; fold change (FC) (Pseudomonas aeruginosa [23]): 32; fold change (FC) (Acinetobacter baumannii [24]): 4; DIZ (Klebsiella pneumoniae [25]): inactive
2 | C[Si]1(C)OB(O)c2cc(F)c(C=O)c(F)c21 | 21 | > 400 | > 400 | 25 (≈ 103 µM) | inactive | inactive | inactive | inactive | inactive | 200 (≈ 826 µM) | 50 (≈ 207 µM) | 22 | inactive | inactive | > 400 | > 400 | > 400 | > 400 | > 400 | > 400 | diameter of the inhibition zone (DIZ) (Escherichia coli [16]): inactive; diameter of the inhibition zone (DIZ) (Enterobacter cloacae): inactive; diameter of the inhibition zone (DIZ) (Pseudomonas aeruginosa [17]): inactive; diameter of the inhibition zone (DIZ) (Acinetobacter baumannii [18]): inactive; diameter of the inhibition zone (DIZ) (Burkholderia cepacia [19]): inactive; diameter of the inhibition zone (DIZ) [20]: inactive; fold change (FC) (Escherichia coli [21]): 4; fold change (FC) (Klebsiella pneumoniae [22]): 4; fold change (FC) (Proteus mirabilis): 2; fold change (FC) (Serratia marcescens): 4; fold change (FC) (Pseudomonas aeruginosa [23]): 8; fold change (FC) (Acinetobacter baumannii [24]): 4; DIZ (Klebsiella pneumoniae [25]): inactive
3 | C[Si]1(C)OB(O)c2cc(C=O)cc(F)c21 | 22 | > 400 | 400 (≈ 1790 µM) | > 400 | inactive | inactive | inactive | inactive | inactive | 25 (≈ 112 µM) | 200 (≈ 893 µM) | 31 | inactive | inactive | > 400 | > 400 | > 400 | > 400 | > 400 | > 400 | diameter of the inhibition zone (DIZ) (Escherichia coli [16]): inactive; diameter of the inhibition zone (DIZ) (Enterobacter cloacae): inactive; diameter of the inhibition zone (DIZ) (Pseudomonas aeruginosa [17]): inactive; diameter of the inhibition zone (DIZ) (Acinetobacter baumannii [18]): inactive; diameter of the inhibition zone (DIZ) (Burkholderia cepacia [19]): inactive; diameter of the inhibition zone (DIZ) [20]: inactive; fold change (FC) (Escherichia coli [21]): 16; fold change (FC) (Klebsiella pneumoniae [22]): 8; fold change (FC) (Proteus mirabilis): 4; fold change (FC) (Serratia marcescens): 8; fold change (FC) (Pseudomonas aeruginosa [23]): 4; fold change (FC) (Acinetobacter baumannii [24]): 4; DIZ (Klebsiella pneumoniae [25]): inactive
